We go through 1 substance from PMC9673105 (Poultry Science, 2022).

In assay [1] the test system is hypothalamic neuropeptides. To be noted: orange-spotted grouper; ref Li et al., 2016; cited from earlier work.
Assay [2] has as its system Xenopus GALR2b. To be noted: ref Kim et al., 2014, Cohen et al., 2020; cited from earlier work.
Assay [3] concerns hypothalamic neuropeptides. The settings on record: goldfish; ref Wong et al., 2013; cited from earlier work.
Assay [4] relates to Siberian sturgeon. The settings on record: ref Tian et al., 2020, cited from earlier work.
The test system of assay [5] is POMC. Briefly: Hypothalamic POMC mRNA. Format: in vivo. To be noted: chicken. The method, boiled down:
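3-wk-old male chicks, randomized into four groups (N ≥ 3), given test peptide intravenously at 10, 50 or 100 ng/g BW, or PBS as control. Hypothalami collected 6, 12 and 24 h post-injection. EvaGreen qRT-PCR with melting-curve and agarose-gel specificity checks. mRNA normalised to β-actin and expressed as fold of PBS group. One-way ANOVA with Dunnett's test.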

Assay [6] deals with tilapia GALR2b. The settings on record: ref Kim et al., 2014, Cohen et al., 2020; cited from earlier work.
Assay [7] has as its system goldfish. To be noted: injection, ref Wong et al., 2013; cited from earlier work.
Assay [8] relates to hypothalamic neuropeptides. To be noted: zebrafish; ref Zheng et al., 2017; cited from earlier work.
The subject of assay [9] is human GALR3. To be noted: ref Kim et al., 2014, Cohen et al., 2020; cited from earlier work.
Assay [10] concerns GALR1. The settings on record: ref Kim et al., 2014, cited from earlier work.
Assay [11] relates to luteinizing hormone (LH) release. The settings on record: ewe; ref Lomet et al., 2020; cited from earlier work.
Assay [12] deals with zebrafish GALR2a. To be noted: ref Kim et al., 2014, Cohen et al., 2020; cited from earlier work.
Assay [13] concerns hypothalamic neuropeptides. The settings on record: mouse; ref Lv et al., 2020; cited from earlier work.
The subject of assay [14] is zebrafish GALR2b. To be noted: ref Kim et al., 2014, Cohen et al., 2020; cited from earlier work.
The test system of assay [15] is tilapia GALR2a. To be noted: ref Kim et al., 2014, Cohen et al., 2020; cited from earlier work.
Assay [16] deals with Xenopus GALR3. The settings on record: ref Kim et al., 2014, Cohen et al., 2020; cited from earlier work.
The subject of assay [17] is mice. The settings on record: cited from earlier work.
Assay [18] has as its system human GALR2. To be noted: ref Kim et al., 2014, Cohen et al., 2020; cited from earlier work.
For assay [19] the following is noted: cited from earlier work.
The subject of assay [20] is GALR2. The settings on record: mouse; ref Lin et al., 2015; cited from earlier work.

Like-named read-outs stand apart in the source and are kept apart here.

For “SPX: Spexin, novel neuropeptide; mature peptide with 14 amino acid residues, of various species in cited literature”, the POMC expression entry in assay [1], in [3] and in assay [8] was “could elevate POMC expression” throughout. Further, the receptor activation result in assay [2] was “could activate”; in [6], “could activate”; in assay [9] it was “could activate”; in assay [10] (GALR1, Cohen et al., 2020), “not GALR1”; in assay [12], “could activate”; in [14], “could activate”. Also, the receptor activation result in [15], in assay [16] and in assay [18] was “could activate” throughout. In addition, the feed consumption entry in [4] (injection) and in assay [7] was “observably decreased” each time. Also, the feeding result in [4] (intraperitoneal (IP) injection) was “feeding inhibition”; in assay [17] (intraperitoneal (IP) injection, ref Lv et al., 2020, Wong et al., 2021b), “feeding inhibition”. For the same substance, in [5], the “POMC mRNA level (in words)” value was “failed to change the mRNA level of POMC”. For the same substance, the “activation of GALR1” value in assay [10] is given as “incompetent in activating GALR1”. The “basal and KISS-induced luteinizing hormone (LH) release” value in assay [11] is reported as “does not impact”. Moreover, the “POMC mRNA level” value in assay [13] was “failed to change the mRNA level of POMC”. Besides, the feed intake result in [17] (peripheral, ref Lv et al., 2020) is given as “suppresses feed intake”. Further, the body weight entry in assay [19] (rodents with diet-induced obesity, ref Walewski et al., 2014) is “lose weight”; in assay [19] (rodents, ref Kolodziejski et al., 2021), “weight loss”. Also, the “bowel movement via SPX-dependent GALR2 activation” value in assay [20] was “could enhance bowel movement”.
